# In ChEMBL document CHEMBL1148494, “Comparison between 5,10,15,20-tetraaryl- and 5,15-diarylporphyrins as photosensitizers: synthesis, photodynamic activity, and quantitative structure-activity relationship modeling” (J Med Chem, 2006):
# Where “and” joins values, the source holds several entries; their conditions need not be identical. Identical values can stand only once.
# Test system: HCT-116
# Assay: Cytotoxicity against human HCT116 cell line
# Assay type: functional, cell-based
# Method in brief: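 HCT116 cells kept in DMEM, seeded at 5 × 10⁴ cells/mL, grown 48 h, then exposed to a range of PS concentrations for 24 h. PS medium swapped for PBS; visible light from a tungsten-halogen lamp for 2 h (22 mW/cm², 158.4 J/cm²). Then 24 h at 37 °C in drug-free medium. MTT 0.4 mg/mL final for 3 h; formazan in DMSO read at 570 nm. IC50 by nonlinear regression, mean of three replicates ± SE.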
row,SMILES,IC50
1,COc1cccc(-c2c3nc(c(-c4ccccc4)c4ccc([nH]4)c(-c4ccccc4)c4nc(c(-c5ccccc5)c5ccc2[nH]5)C=C4)C=C3)c1,0.0998 µg/mL and 155 nM
2,COc1ccc(-c2c3nc(cc4ccc([nH]4)c(-c4cc(OC)c(OC)c(OC)c4)c4nc(cc5ccc2[nH]5)C=C4)C=C3)cc1,0.00903 µg/mL and 15.5 nM
3,Oc1cc(-c2c3nc(cc4ccc([nH]4)c(-c4ccccc4)c4nc(cc5ccc2[nH]5)C=C4)C=C3)cc(O)c1O,0.00497 µg/mL and 9.75 nM
4,COc1cc(-c2c3nc(c(-c4ccccc4)c4ccc([nH]4)c(-c4ccccc4)c4nc(c(-c5ccccc5)c5ccc2[nH]5)C=C4)C=C3)cc(OC)c1OC,0.709 µg/mL and 1.01 µM
5,Oc1cccc(-c2c3nc(c(-c4cccc(O)c4)c4ccc([nH]4)c(-c4cccc(O)c4)c4nc(c(-c5cccc(O)c5)c5ccc2[nH]5)CC4)C=C3)c1 [TEMOPORFIN],0.00517 µg/mL and 7.6 nM
6,C1=Cc2nc1cc1ccc([nH]1)c(-c1ccccc1)c1nc(cc3ccc([nH]3)c2-c2ccccc2)C=C1,0.00263 µg/mL and 5.66 nM
7,COc1cccc(-c2c3nc(cc4ccc([nH]4)c(-c4ccccc4)c4nc(cc5ccc2[nH]5)C=C4)C=C3)c1,0.00293 µg/mL and 5.94 nM
8,C1=Cc2cc3ccc([nH]3)c(-c3ccccc3)c3ccc(cc4nc(cc1n2)C=C4)[nH]3,0.00123 µg/mL and 3.2 nM
9,COc1cc(-c2c3nc(cc4ccc([nH]4)c(-c4cc(OC)c(OC)c(OC)c4)c4ccc(cc5nc2C=C5)[nH]4)C=C3)cc(OC)c1OC,0.00632 µg/mL and 9.84 nM
10,Oc1cccc(-c2c3nc(c(-c4ccccc4)c4ccc([nH]4)c(-c4ccccc4)c4nc(c(-c5ccccc5)c5ccc2[nH]5)C=C4)C=C3)c1,0.217 µg/mL and 344 nM
11,C1=Cc2nc1cc1ccc([nH]1)c(-c1ccccc1)c1ccc(cc3nc(c2-c2ccccc2)CC3)[nH]1,0.00151 µg/mL and 3.26 nM
12,Oc1ccc(-c2c3nc(cc4ccc([nH]4)c(-c4ccccc4)c4nc(cc5ccc2[nH]5)C=C4)C=C3)cc1,0.00335 µg/mL and 7.01 nM
13,COc1cc(-c2c3nc(cc4ccc(cc5nc(cc6ccc2[nH]6)C=C5)[nH]4)C=C3)cc(OC)c1OC,0.00229 µg/mL and 4.8 nM
14,COc1ccc(-c2c3nc(c(-c4ccc(OC)cc4)c4ccc([nH]4)c(-c4cc(OC)c(OC)c(OC)c4)c4nc(c(-c5ccc(OC)cc5)c5ccc2[nH]5)C=C4)C=C3)cc1,> 1.5 µg/mL and > 1.89 µM
15,COc1ccc(-c2c3nc(c(-c4ccccc4)c4ccc([nH]4)c(-c4ccccc4)c4nc(c(-c5ccccc5)c5ccc2[nH]5)C=C4)C=C3)cc1,0.894 µg/mL and 1.39 µM
16,COc1cc(-c2c3nc(cc4ccc([nH]4)c(-c4ccccc4)c4nc(cc5ccc2[nH]5)C=C4)C=C3)cc(OC)c1OC,0.00428 µg/mL and 7.75 nM
17,Oc1cccc(-c2c3nc(cc4ccc([nH]4)c(-c4cccc(O)c4)c4nc(cc5ccc2[nH]5)C=C4)C=C3)c1,0.00351 µg/mL and 7.09 nM
18,COc1cccc(-c2c3nc(cc4ccc([nH]4)c(-c4cc(OC)c(OC)c(OC)c4)c4nc(cc5ccc2[nH]5)C=C4)C=C3)c1,0.00921 µg/mL and 15.8 nM
19,COc1ccc(-c2c3nc(cc4ccc(cc5nc(cc6ccc2[nH]6)C=C5)[nH]4)C=C3)cc1,0.00077 µg/mL and 1.85 nM
20,COc1cccc(-c2c3nc(cc4ccc([nH]4)c(-c4cccc(OC)c4)c4nc(cc5ccc2[nH]5)C=C4)C=C3)c1,0.0129 µg/mL and 24.7 nM
21,COc1ccc(-c2c3nc(cc4ccc([nH]4)c(-c4ccc(OC)cc4)c4nc(cc5ccc2[nH]5)C=C4)C=C3)cc1,0.0274 µg/mL and 52.5 nM
22,COc1ccc(-c2c3nc(cc4ccc([nH]4)c(-c4ccccc4)c4nc(cc5ccc2[nH]5)C=C4)C=C3)cc1,0.00606 µg/mL and 12.3 nM
23,Oc1cccc(-c2c3nc(cc4ccc([nH]4)c(-c4ccccc4)c4nc(cc5ccc2[nH]5)C=C4)C=C3)c1,0.00051 µg/mL and 1.06 nM
24,Oc1ccc(-c2c3nc(c(-c4ccccc4)c4ccc([nH]4)c(-c4ccccc4)c4nc(c(-c5ccccc5)c5ccc2[nH]5)C=C4)C=C3)cc1,0.145 µg/mL and 230 nM
25,Oc1cc(-c2c3nc(c(-c4ccccc4)c4ccc([nH]4)c(-c4ccccc4)c4nc(c(-c5ccccc5)c5ccc2[nH]5)C=C4)C=C3)cc(O)c1O,0.0353 µg/mL and 53.3 nM
